Assay outcomes deposited in PubChem by Johns Hopkins Ion Channel Center.
TRPC4 inh – blocks the mouse TRPC4 cation channel | Q9QUQ5 | HEK293 TRPC4beta/mu-opioid, DAMGO-evoked Fluo4 calcium flux; active compounds read low | B-score at 10 µM | 300,000 compounds, 0.39% hits;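 active means B-score over 3 SD under the library average, no early fluorescence shift, positive overall ratio signal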
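material = TRPC4beta/mu-opioid receptor HEK293 cell line | probe or stimulus = sequential submaximal and maximal DAMGO stimulation | compound dosing = one concentration per compound | measured by = Fluo4 Ca2+ flux fluorescence | evaluation = integrated fluorescence ratio relative to baseline, converted to per-well B score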
Kir21 block – blocks the mouse Kir2.1 inward-rectifier potassium channel; B-score at 10 µM; P35561; HEK293-Kir2.1, FluxOR thallium flux fluorescence; active compounds read low; 310,000 compounds, 0.85% hits;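 active means fluorescence ratio B-score at or below minus 3 SD of library scores, with starting-brightness B-score within 2 SD, cut at about -4.2 in these data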;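 further: channel flux triggered by added potassium and thallium sulfate stimulus; B-score of peak minus minimum fluorescence over baseline after thallium stimulus; more negative B-score means stronger Kir2.1 block with less thallium influx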
TRPC6 inhibitor – inhibitors of mouse TRPC6 channel; 310,000 compounds, 1.1% hits; Q61143; B-score at 10 µM; HEK293-TRPC6, membrane potential dye, ACh-evoked depolarization; active compounds read low; AID 2553;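 active means B-score under library mean minus 3 SD, initial fluorescence not abnormally high, positive integrated signal ratio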;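 further: B-score derived from integrated fluorescence ratio over the kinetic read; more negative B-score means stronger inhibition of depolarization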
Target sequence (Q61143 whole entry, looked up): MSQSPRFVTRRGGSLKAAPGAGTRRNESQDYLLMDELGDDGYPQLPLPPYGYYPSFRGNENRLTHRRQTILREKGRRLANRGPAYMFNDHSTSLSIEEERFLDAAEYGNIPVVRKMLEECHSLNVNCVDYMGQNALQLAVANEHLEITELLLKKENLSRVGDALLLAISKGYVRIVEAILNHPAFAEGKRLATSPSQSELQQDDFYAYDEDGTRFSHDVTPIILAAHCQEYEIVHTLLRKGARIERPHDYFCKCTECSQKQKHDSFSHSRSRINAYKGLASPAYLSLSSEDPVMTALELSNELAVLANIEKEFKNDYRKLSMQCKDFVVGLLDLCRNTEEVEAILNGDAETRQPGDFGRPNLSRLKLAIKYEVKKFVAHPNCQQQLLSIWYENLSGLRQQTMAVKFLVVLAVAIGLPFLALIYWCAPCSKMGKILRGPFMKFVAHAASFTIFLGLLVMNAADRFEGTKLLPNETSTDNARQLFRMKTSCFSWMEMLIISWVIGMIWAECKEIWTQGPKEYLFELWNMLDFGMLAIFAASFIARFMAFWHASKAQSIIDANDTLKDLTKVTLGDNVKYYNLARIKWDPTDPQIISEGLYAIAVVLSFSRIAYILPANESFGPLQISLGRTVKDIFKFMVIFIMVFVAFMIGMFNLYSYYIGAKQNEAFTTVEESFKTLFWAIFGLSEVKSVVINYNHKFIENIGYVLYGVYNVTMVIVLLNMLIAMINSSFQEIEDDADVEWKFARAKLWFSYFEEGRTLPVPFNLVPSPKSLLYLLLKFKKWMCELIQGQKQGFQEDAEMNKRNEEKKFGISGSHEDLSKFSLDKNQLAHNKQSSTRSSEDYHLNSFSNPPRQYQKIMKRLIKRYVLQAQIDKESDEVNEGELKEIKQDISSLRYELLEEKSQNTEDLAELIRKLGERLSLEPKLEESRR
TRPC6 act – activators of mouse TRPC6 channel | Q61143 | HEK293-TRPC6 membrane potential dye fluorescence; active compounds read high | B-score at 10 µM | 310,000 compounds, 0.13% hits | AID 2550;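 active means B-score of the integrated fluorescence ratio above library mean plus 3 SD, and starting fluorescence ratio within library mean plus 5 SD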;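 further: higher score means more depolarization so channel activation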
TRPC4 PAM – allosteric potentiators of mouse TRPC4 channel; Q9QUQ5; HEK293 TRPC4beta/mu-opioid, DAMGO EC20, Fluo-4 Ca2+ flux; active compounds read high; 310,000 compounds, 0.42% hits; B-score at 10 µM;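 active means B-score of calcium response area above 5 SD of library B-scores, with initial fluorescence ratio within 5 SD of library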;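 further: B-score of integrated fluorescence ratio over time as area under calcium response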
TRPC4 act – opens the mouse TRPC4 cation channel; Q9QUQ5; HEK293 TRPC4beta/mu-opioid, Fluo4 calcium fluorescence; active compounds read high; B-score at 10 µM; 310,000 compounds, 0.49% hits;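 active means B-score above 5 SD of library B-scores, and initial fluorescence ratio not above library mean plus 5 SD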;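 further: positive B-score marks a calcium rise read as TRPC4 activation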
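System: HEK293 cells stably co-expressing mouse TRPC4beta and mu-opioid receptor; Schedule: Fluo4 dye loading 45 min at room temperature, 110 s recording; Detection: Fluo4 fluorescence, kinetic; Evaluation: B-scored integrated calcium fluorescence ratio; Controls: buffer (low) and maximal DAMGO (high).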
TRPC4 spec 2 – second check of whether TRPC6 inhibitors also affect mouse TRPC4; shares compounds with TRPC6 inhibitor; HEK293 TRPC4/MOR, membrane potential dye fluorescence; channel activated by saturating DAMGO dose; inhibition, % at 10 µM; 920 compounds, 42% hits; AID 2776;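 active means compounds whose fluorescence signal differed from control wells by over 3 SD, either direction, in both duplicate plates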
TRPC4 spec – tests whether TRPC6 inhibitors also affect mouse TRPC4. activity change, negative = inhibition, % at 10 µM. HEK293 TRPC4/mu-opioid, membrane potential fluorescence. AID 2777. shares compounds with TRPC6 inhibitor. 920 compounds, 61% hits;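 active means rise or fall in signal beyond 3 SD of buffer-only wells in both replicate plates, either sign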;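 further: integrated kinetic ratio of fluorescence range over baseline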
HEK293 MPD ctr 2-1 – second counter-screen for TRPC6 inhibitors: parental HEK293 cells; shares compounds with TRPC6 inhibitor; parental HEK293 membrane potential dye fluorescence; maximal acetylcholine challenge after compound addition; signal change vs control, % at 10 µM; 920 compounds, 31% hits;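 active means membrane potential signal moving either way by over 3 SD of the maximum-effect control, in both duplicate plates, meaning non-specific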
HEK293 MPD ctr-1 – checks TRPC6 inhibitor effects in parental HEK293 cells | shares compounds with TRPC6 inhibitor | membrane potential signal change, % at 10 µM | parental HEK293 membrane potential dye fluorescence | 920 compounds, 60% hits;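 active means membrane potential signal shifting up or down by more than 3 SD of buffer-only wells, on both duplicate plates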
HEK293 MPD ctr-2 – counter-screen for TRPC6 modulators: effect in parental HEK293 cells; membrane potential dye fluorescence; membrane potential signal change, % at 10 µM; shares compounds with TRPC6 inhibitor; 2,400 compounds, 51% hits;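 active means membrane potential signal moves up or down beyond 5 SD from buffer-only wells, on both duplicate plates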
HEK293 MPD ctr 2-2 – second check of TRPC6 modulator effects in parental HEK293 cells; shares compounds with TRPC6 inhibitor; membrane potential dye fluorescence; after compound, maximal acetylcholine stimulation; inhibition, % at 10 µM; 2,400 compounds, 14% hits;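 active means membrane potential signal drops by more than 5 SD from the mean control signal, in both duplicate plates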;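 further: plate controls were acetylcholine ECmax control wells for no effect and buffer only wells for full effect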
TRPC4/MOR mod – selectivity of TRPC6 modulators against mouse TRPC4; shares compounds with TRPC6 inhibitor; HEK293 TRPC4/mu-opioid, membrane potential fluorescence; percent change from control (negative = decrease, positive = increase), % at 10 µM; 2,400 compounds, 69% hits;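 active means membrane potential signal moved up or down beyond 5 SD of buffer control wells, in both duplicate plates, actives on both sides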;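 further: plate controls were assay buffer wells for no effect and DAMGO maximal-effect wells for full effect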
TRPC4/MOR inh 2 – second check of whether TRPC6 modulators also affect mouse TRPC4. shares compounds with TRPC6 inhibitor. HEK293 TRPC4/mu-opioid, membrane potential dye fluorescence; stimulated with maximal-effect DAMGO. inhibition, % at 10 µM. 2,400 compounds, 55% hits. AID 488928;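 active means drop in membrane potential signal beyond 5 SD of the control wells in both duplicate plates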;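 further: TRPC4 counter screen for TRPC6 hits run under conditions tuned for TRPC6 not TRPC4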
TRPC6 inh conf – mouse TRPC6 inhibitor confirmation | shares compounds with TRPC6 inhibitor | 3,300 compounds, 43% hits | AID 488960 | HEK293-TRPC6, membrane potential dye, ACh-evoked depolarization | inhibition, % at 10 µM;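 active means fluorescence ratio falls more than 5 SD below the full-stimulation control mean, in both duplicate runs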;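 further: integrated fluorescence ratio of peak minus minimum over baseline after agonist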
TRPC6 act conf – confirmation of mouse TRPC6 activators. shares compounds with TRPC6 inhibitor. HEK293-TRPC6 membrane potential dye fluorescence, FDSS. activation, % at 10 µM. 2,800 compounds, 11% hits. AID 488961;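 active means ratio signal rise beyond 5 SD above unstimulated control wells' mean, seen in both duplicate runs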;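 further: plate controls were buffer EC0 wells for no effect and acetylcholine ECmax response for full effect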
* marks the source's active call; other numbers are inactive results; i = inactive; / = no result shown; + = active, no number. Compounds with a hit are over-represented: about 3% of the library has one in this group of screens.

SMILES	TRPC4 inh	Kir21 block	TRPC6 inhibitor	TRPC6 act	TRPC4 PAM	TRPC4 act	HEK293 MPD ctr-2	HEK293 MPD ctr 2-2	TRPC4/MOR mod	TRPC4/MOR inh 2	TRPC6 inh conf	TRPC6 act conf	others
CCC[N+]12CCC(CC1)C(=C(c1ccccc1)c1ccccc1)C2	i	0	-5.8*	i	i	i	i	i	14%*	i	64%*	/
Cc1ccccc1CCNCc1cc2cccc(C)c2[nH]c1=O	i	-2.7	-11*	i	i	i	/	/	/	/	94%*	i	TRPC4 spec 2=16%*;TRPC4 spec=i;HEK293 MPD ctr 2-1=i;HEK293 MPD ctr-1=0.1%*
Cc1cccc(N=Nc2ccc(N(C)C)cc2)c1	i	-0.23	i	i	i	i	/	/	/	/	/	/
CCCCOc1ccc(CCN)cc1Cl	i	-1.3	-6.4*	i	14*	i	82%*	i	i	52%*	60%*	/
CC[N+]12CCC(CC1)C(=C(c1ccccc1)c1ccccc1)C2	i	-1.3	-6.1*	i	i	i	i	69%*	i	i	66%*	i
COc1ccc(OC)c(-n2c(O)c(C=Nc3c(C)n(C)n(-c4ccccc4)c3=O)c(=O)[nH]c2=S)c1	i	2.5	i	i	i	i	/	/	/	/	/	/
Nc1c([N+](=O)[O-])cc(F)c(N2CCNCC2)c1Br	i	0.24	-5.9*	i	23*	i	-128%*	i	-22%*	34%*	39%*	i
Cc1ccc2c(c1)[C@@H]1CN(C)CC[C@@H]1N2C(=O)Nc1cccc(C(F)(F)F)c1	i	-2	-5.9*	i	i	i	i	i	-14%*	47%*	i	i
Clc1ccc2sc(C3CCNCC3)nc2c1	i	-1.1	-6*	i	i	187*	i	i	47%*	52%*	i	i
Cc1onc(-c2c(Cl)cccc2Cl)c1C(=O)Nc1ccc2c(C(F)(F)F)cc(=O)oc2c1	i	0.56	i	i	i	i	/	/	/	/	/	/
CCCCCCC(=O)c1c(O)n(-c2ccccc2OC)c(=O)[nH]c1=O	i	-0.7	i	i	i	i	/	/	/	/	/	/
COc1cccc(O)c1CN1CCCC(C(=O)c2ccccc2SC)C1 (stereo unspecified)	i	-0.83	-5.6*	i	i	i	192%*	i	26%*	54%*	i	/
COC(=O)C1=C(c2cccc(OC)c2OC)C[C@@H]2CC[C@H]1N2C(=O)NCC1CC1	i	-0.46	i	i	i	i	/	/	/	/	/	/
OC(c1ccccc1)(c1ccc(Cl)cc1)C1CN2CCC1CC2 (stereo unspecified)	i	0	i	i	i	i	/	/	/	/	/	/
C[N+]12CCC(CC1)C(=C(c1ccccc1)c1ccccc1)C2	i	0.42	-6.8*	i	i	i	/	/	/	/	81%*	i	TRPC4 spec 2=i;TRPC4 spec=i;HEK293 MPD ctr 2-1=-12%*;HEK293 MPD ctr-1=i
O=C(c1cc([N+](=O)[O-])ccc1N1CCNCC1)N1CCOCC1	i	0.36	i	i	i	i	/	/	/	/	/	/
CC1CN(c2ccc([N+](=O)[O-])c3cccnc23)CC(C)N1 (stereo unspecified)	i	-2.3	-10*	i	i	104*	-358%*	i	-60%*	64%*	58%*	i
COc1ccc(C(=O)C2CCCN(C3CSCCSC3)C2)cc1OC (stereo unspecified)	i	0.98	-7.7*	i	i	167*	i	83%*	59%*	36%*	72%*	i
C[C@@H]1C(=O)O[C@@H]2[C@H](O)C34[C@@H]5OC(=O)C3(O[C@H]3OC(=O)[C@H](O)C34[C@H](C(C)(C)C)[C@H]5O)[C@@]12O (stereo partly specified)	i	0.16	i	i	i	i	/	/	/	/	/	/
O=C1Nc2cc(C(=O)N3CCC4(CC3)OCCO4)ccc2NC1CSCc1cccc(F)c1 (stereo unspecified)	i	-1.3	i	i	i	i	/	/	/	/	/	/
Cc1ccc(CN2C3CCCC2CC(NC(=O)Nc2cccc(F)c2)C3)cc1 (stereo unspecified)	i	-2.2	-6.5*	i	i	53*	i	i	26%*	96%*	49%*	/
Cc1ccc(Cn2nc(C(=O)Nc3ccc(Br)cc3)cc2C)cc1	i	0.4	i	i	i	i	/	/	/	/	/	/
CN1CCN(c2cc(N3CCCCCC3)c(F)cc2[N+](=O)[O-])CC1	i	-1.1	-6*	i	i	i	-88%*	i	-24%*	54%*	41%*	i
CCn1ccnc1CN1CCCC(C(=O)c2ccc(SC)cc2)C1 (stereo unspecified)	i	-3.5	-5*	i	i	i	i	i	15%*	i	54%*	/
